Converted amounts (≈) assume the structure as drawn.
Legend:
[1] = Stability in pooled human liver microsomes assessed as compound remaining measured after 1 hr; assay type: ADME, microsome; conditions: read-out: Stability
[2] = Stability in CD-1 mouse liver microsomes assessed as compound remaining measured after 1 hr; assay type: ADME, microsome; conditions: read-out: Stability
[3] = test system: Mycobacterium tuberculosis; test: Anti-tubercular activity against Mycobacterium tuberculosis infected in BALB/c mouse assessed as reduction in lung colony forming units at 100 mg/kg, po administered via gavage for 5 days each week for 3 weeks measured after 1 day post last dose relative to PA-824; assay type: functional
How it was run: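 Mouse model of acute TB infection. Oral dosing at 100 mg/kg daily, 5 days per week, for 3 weeks. Read-out is fold reduction in lung CFU, expressed as a ratio to the fold CFU reduction from the reference nitroimidazole run alongside.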

[4] = test system: Trypanosoma brucei brucei; test: Anti-parasitic activity against Trypanosoma brucei brucei Squib-427 after 72 hrs by resazurin dye based fluorescence assay; assay type: functional; conditions: Trypanosoma brucei, Squib-427, 72 h
How it was run: (§1)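 IC50 for growth inhibition of L. infantum, T. cruzi and T. brucei parasites, or for cytotoxicity toward human lung fibroblasts (MRC-5). Values are means of two or more independent experiments.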

[5] = Cytotoxicity against human MRC5 SV2 cells after 72 hrs by resazurin dye based fluorescence assay; assay type: cell-based; conditions: Homo sapiens, MRC-5 SV2, 72 h; how it was run: as §1
[6] = test system: Mycobacterium tuberculosis; test: Anti-tubercular activity against Mycobacterium tuberculosis H37Rv ATCC 27294 after 7 days under aerobic condition by microplate alamar blue assay; assay type: functional; conditions: Mycobacterium tuberculosis, H37Rv ATCC 27294, 168 h; read-out: MIC
How it was run: (§2)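 M. tuberculosis H37Rv MIC measured in two assays: aerobic growth by MABA and hypoxic exposure by LORA. Each value is the mean of ≥2 independent determinations.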

Trypanosoma cruzi = test: Anti-parasitic activity against Trypanosoma cruzi Tulahuen CL2 infected in human MRC5 cells after 7 days by chlorophenol red […]-D-galactopyranoside dye based assay; assay type: functional, cell-based; conditions: Trypanosoma cruzi, Tulahuen CL2, MRC5, 168 h; how it was run: as §1
[7] = test system: Mycobacterium tuberculosis; test: Anti-tubercular activity against Mycobacterium tuberculosis H37Rv ATCC 27294 after 10 days under hypoxic condition by low-oxygen recovery assay; assay type: functional; conditions: Mycobacterium tuberculosis, H37Rv ATCC 27294, 240 h; read-out: MIC; how it was run: as §2
[8] = Solubility in water at pH 7 after 15 mins by HPLC method; assay type: physicochemical; conditions: for solubility at 0.25 h: water, pH 7
How it was run: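 Solubility measured at 20 °C by HPLC, in water (pH 7) or 0.1 M HCl (pH 1).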

Vero = test: Cytotoxicity against African green monkey Vero cells after 72 hrs by MTS/PMS assay; assay type: cell-based; conditions: Chlorocebus sabaeus
How it was run: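 VERO mammalian cells exposed for 72 h. Cytotoxicity IC50 comes from a single test.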

Leishmania infantum = test: Anti-parasitic activity against Leishmania infantum MHOM/MA(BE)/67 amastigotes infected in mouse primary peritoneal macrophages after 5 days by giemsa staining based microscopic method; assay type: functional; conditions: Leishmania infantum, MHOM/MA(BE)/67, 120 h; how it was run: as §1

SMILES | remaining at 1 h [1] [%] | remaining at 1 h [2] [%] | fold change (FC) [3] | IC50 [4] [µM] | IC50 [5] [µM] | MIC [6] [µM] | IC50 (Trypanosoma cruzi) [µM] | MIC [7] [µM] | solubility ([8]; buffer, pH 7, 0.25 h) [µg/mL] | solubility at 0.25 h [8] [µg/mL] | IC50 (Vero) [µM] | IC50 (Leishmania infantum) [µM]
C[C@]1(COc2ccc(N3CCC(Oc4ccc(OC(F)(F)F)cc4)CC3)cc2)Cn2cc([N+](=O)[O-])nc2O1 | 71 | 87 | 68 |  |  |  |  |  |  |  |  | 
O=[N+]([O-])c1cn2c(n1)OC[C@@H](COc1ccc(OC(F)(F)F)cc1)C2 | 82 | 94 |  |  |  |  |  |  |  |  |  | 
CC1(COc2ccc(Oc3ccccc3)cc2)Cn2cc([N+](=O)[O-])nc2O1 (configuration not stated) |  |  |  | 28 | > 64 | 0.79 (≈ 0.29 µg/mL) | 1.9 | 24 (≈ 8.82 µg/mL) |  |  |  | 
CC1(COc2ccc(-c3ccc(OC(F)(F)F)cc3)cc2)Cn2cc([N+](=O)[O-])nc2O1 (configuration not stated) |  |  | 115 |  |  |  |  |  | 0.41 (≈ 0.942 µM) |  |  | 
CC1(COCc2ccc(OC(F)(F)F)cc2)Cn2cc([N+](=O)[O-])nc2O1 (configuration not stated) |  |  | 0.025 |  |  |  |  |  |  | 11 (≈ 29.5 µM) |  | 
O=[N+]([O-])c1cn2c(n1)SC(COc1ccc(Oc3ccccc3)cc1)C2 (configuration not stated) |  |  |  | 11 | 56 | > 128 | 1.6 | 29 (≈ 10.7 µg/mL) |  |  | > 128 | 56
CC1(COc2ccc(-c3ccc(F)cc3)cc2)Cn2cc([N+](=O)[O-])nc2S1 (configuration not stated) |  |  |  | > 64 | > 64 | 0.21 (≈ 0.0809 µg/mL) | 0.21 | > 64 |  |  | > 128 | > 64
CC1(COc2ccc(OC(F)(F)F)cc2)Cn2cc([N+](=O)[O-])nc2S1 (configuration not stated) |  |  |  | > 64 | > 64 | 0.49 (≈ 0.184 µg/mL) | 0.38 | 10 (≈ 3.75 µg/mL) |  |  | > 128 | > 64
CC1(CO)Cn2cc([N+](=O)[O-])nc2S1 (configuration not stated) |  |  |  |  |  | 10 (≈ 2.15 µg/mL) |  | > 128 |  |  |  | 
C[C@]1(COCc2ccc(OC(F)(F)F)cc2)Cn2cc([N+](=O)[O-])nc2S1 | 29 | 0 |  | > 64 | 43 | 0.2 (≈ 0.0779 µg/mL) | 0.57 | 5.8 (≈ 2.26 µg/mL) |  |  | 24 | > 64
CC1(COCc2ccc(-c3ccc(OC(F)(F)F)cc3)cc2)Cn2cc([N+](=O)[O-])nc2S1 (configuration not stated) |  |  |  | 2.8 | > 64 | 1.4 (≈ 0.652 µg/mL) | 0.14 | > 64 |  |  |  | 56
CC1(COCc2ccc(-c3ccc(C(F)(F)F)cc3)cc2)Cn2cc([N+](=O)[O-])nc2S1 (configuration not stated) |  |  |  | 1.1 | > 64 | 1.1 (≈ 0.494 µg/mL) | 0.04 | > 64 |  |  |  | 56
CC1(COc2ccc(-c3ccc(OC(F)(F)F)cc3)cc2)Cn2cc([N+](=O)[O-])nc2S1 (configuration not stated) | 84 | 75 | 5.7 | > 64 | > 64 | 0.063 (≈ 0.0284 µg/mL) | 0.085 | > 128 |  | 0.25 (≈ 0.554 µM) | > 128 | 45
C[C@@]1(COCc2ccc(OC(F)(F)F)cc2)Cn2cc([N+](=O)[O-])nc2S1 |  |  |  | > 64 | > 64 | 6.1 (≈ 2.38 µg/mL) | 1.6 | 51 (≈ 19.9 µg/mL) |  |  | 52 | > 64
O=[N+]([O-])c1cn2c(n1)SC(COCc1ccc(OC(F)(F)F)cc1)C2 (configuration not stated) |  |  |  | > 64 | > 64 | 4.4 (≈ 1.65 µg/mL) | 0.87 | 15 (≈ 5.63 µg/mL) |  |  | > 128 | 64
CC1(COc2ccc(OC(F)(F)F)cc2)Cn2nc([N+](=O)[O-])nc2S1(=O)=O (configuration not stated) |  |  |  | 2.1 | 0.42 | 2.2 (≈ 0.898 µg/mL) | 1.3 | 27 (≈ 11 µg/mL) |  |  | 46 | 1.3
CC1(COCc2ccc(Oc3ccccc3)cc2)Cn2c([N+](=O)[O-])cnc2S1 (configuration not stated) |  |  |  | 53 | > 64 | > 128 | 19 | > 128 |  |  |  | 55
CC1(COCc2ccc(-c3ccc(F)cc3)cc2)Cn2cc([N+](=O)[O-])nc2S1 (configuration not stated) |  |  |  | > 64 | > 64 | 1.5 (≈ 0.599 µg/mL) | 0.15 | > 64 |  |  |  | > 64
